Measured values taken from PMC8929358 (Pharmacology Research & Perspectives, 2021).

Columns and labels:
[1] = target: T1, UGT1A6 (Homo sapiens, UniProt P19224); assay: Glucuronidation of opicapone by recombinant UGT1A6; assay type: in vitro ADME
T1 sequence (P19224 27-532): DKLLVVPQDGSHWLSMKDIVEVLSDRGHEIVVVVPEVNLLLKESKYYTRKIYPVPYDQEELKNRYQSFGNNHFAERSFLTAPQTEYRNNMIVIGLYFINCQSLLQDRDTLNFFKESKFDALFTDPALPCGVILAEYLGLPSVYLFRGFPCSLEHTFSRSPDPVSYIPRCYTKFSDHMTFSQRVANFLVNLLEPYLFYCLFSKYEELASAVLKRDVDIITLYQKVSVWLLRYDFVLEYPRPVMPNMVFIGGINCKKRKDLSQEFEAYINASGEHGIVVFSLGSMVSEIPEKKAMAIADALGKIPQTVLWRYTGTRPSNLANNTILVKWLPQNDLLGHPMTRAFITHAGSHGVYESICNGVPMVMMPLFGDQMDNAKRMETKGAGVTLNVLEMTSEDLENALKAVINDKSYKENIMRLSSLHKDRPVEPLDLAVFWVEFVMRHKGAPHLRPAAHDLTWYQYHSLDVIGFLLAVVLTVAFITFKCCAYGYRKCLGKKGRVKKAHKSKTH

[2] = assay type: in vivo, rat; settings: oral 100 mg/kg
Procedure, shortened: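 In Sprague Dawley rats given 100 mg/kg [14C]-labelled compound (100 μCi/kg) orally in 0.2% HPMC, heparinized blood was taken by cardiac puncture at 2–168 h. Plasma was precipitated with MeOH/ACN (50:50), dried under N2 and reconstituted. Urine (0–6, 6–24 h) and feces (0–12, 12–24, 24–48 h) were pooled and stored at −80°C. Analysis used accurate-mass LC-MS with offline radiodetection.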

[3] = Glucuronidation of opicapone in human liver microsomes; assay type: in vitro ADME; settings: human liver microsomes (HLM), pH 7.5
[4] = target: T2, UGT 1A3 (Homo sapiens, UniProt P35503); assay: Glucuronidation of opicapone by recombinant UGT1A3; assay type: in vitro ADME; settings: 20 μM opicapone
T2 sequence (P35503 29-534): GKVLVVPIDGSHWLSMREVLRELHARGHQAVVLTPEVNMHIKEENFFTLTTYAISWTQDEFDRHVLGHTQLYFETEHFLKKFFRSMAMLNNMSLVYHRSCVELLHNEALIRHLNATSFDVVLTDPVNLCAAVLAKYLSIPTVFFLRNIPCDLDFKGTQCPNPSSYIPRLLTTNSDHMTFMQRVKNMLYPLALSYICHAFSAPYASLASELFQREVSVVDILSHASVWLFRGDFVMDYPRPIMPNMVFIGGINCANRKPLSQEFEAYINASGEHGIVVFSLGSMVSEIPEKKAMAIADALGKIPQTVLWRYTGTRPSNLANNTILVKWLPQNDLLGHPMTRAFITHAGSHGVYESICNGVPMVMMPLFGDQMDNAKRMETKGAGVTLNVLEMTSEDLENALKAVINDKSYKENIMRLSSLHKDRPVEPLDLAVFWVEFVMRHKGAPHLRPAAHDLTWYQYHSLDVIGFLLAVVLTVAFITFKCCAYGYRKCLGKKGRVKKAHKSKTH

[5] = target: T3, UGT 1A1 (Homo sapiens, UniProt P22309); assay: Glucuronidation of opicapone by recombinant UGT1A1; assay type: in vitro ADME; settings: 20 μM opicapone
T3 sequence (P22309 26-533): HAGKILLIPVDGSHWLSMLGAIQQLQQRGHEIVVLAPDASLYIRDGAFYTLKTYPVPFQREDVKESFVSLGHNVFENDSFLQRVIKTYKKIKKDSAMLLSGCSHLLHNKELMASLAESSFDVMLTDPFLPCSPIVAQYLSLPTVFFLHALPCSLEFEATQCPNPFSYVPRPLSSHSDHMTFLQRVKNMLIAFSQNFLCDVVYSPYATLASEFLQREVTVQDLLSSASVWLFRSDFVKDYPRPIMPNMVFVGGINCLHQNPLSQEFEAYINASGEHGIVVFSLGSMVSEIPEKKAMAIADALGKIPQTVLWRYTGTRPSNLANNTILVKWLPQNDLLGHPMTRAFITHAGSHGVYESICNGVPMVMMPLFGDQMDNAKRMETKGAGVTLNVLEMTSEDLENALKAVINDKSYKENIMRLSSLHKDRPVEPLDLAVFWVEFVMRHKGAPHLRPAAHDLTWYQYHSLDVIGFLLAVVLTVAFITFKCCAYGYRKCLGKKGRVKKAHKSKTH

[6] = target: T4, UGT 2B15 (Homo sapiens, UniProt P54855); assay: Glucuronidation of opicapone by recombinant UGT2B15; assay type: in vitro ADME; settings: 20 μM opicapone
T4 sequence (P54855 24-530): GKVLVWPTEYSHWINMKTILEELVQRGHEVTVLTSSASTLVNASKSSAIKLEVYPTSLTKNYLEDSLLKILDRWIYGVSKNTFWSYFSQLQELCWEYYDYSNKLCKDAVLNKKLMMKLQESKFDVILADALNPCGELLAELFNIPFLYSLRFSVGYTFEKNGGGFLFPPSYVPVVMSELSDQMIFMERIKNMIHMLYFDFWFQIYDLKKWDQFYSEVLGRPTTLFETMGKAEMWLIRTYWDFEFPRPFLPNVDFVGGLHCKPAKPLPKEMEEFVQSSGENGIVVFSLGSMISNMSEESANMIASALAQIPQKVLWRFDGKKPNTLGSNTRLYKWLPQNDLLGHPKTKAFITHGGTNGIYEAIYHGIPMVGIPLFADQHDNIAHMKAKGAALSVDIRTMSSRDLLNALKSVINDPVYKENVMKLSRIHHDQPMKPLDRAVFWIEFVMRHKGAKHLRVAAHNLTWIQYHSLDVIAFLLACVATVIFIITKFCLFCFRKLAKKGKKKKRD

In the case of `Cc1c(Cl)c(C)[n+]([O-])c(Cl)c1-c1noc(-c2cc(O)c(O)c([N+](=O)[O-])c2)n1` [opicapone, 2,5‐dichloro‐3‐(5‐(3,4‐dihydroxy‐5‐nitrophenyl)‐1,2,4‐oxadiazol‐3‐yl)‐4,6‐dimethylpyridine 1‐oxide], the “Formation of BIA 9-1106 (screening)” value ([1]; 20 μM opicapone) is reported as “little amounts”, the “Glucuronidation kinetics (form of the rate curve)” value ([1]; opicapone 1 to 250 μM) is reported as “linear” and the “Plasma, % of total AUC0–168 h of drug-related radioactivity” value ([2]; ND = not detected) is reported as 15.1%. The “Time of peak of unchanged opicapone in plasma” value ([2]; earliest time point analyzed) was 2 h, the “Feces, % of administered dose” value ([2]; feces pools 0–48 h, ND = not detected) was 6.25% and the “Urine, % of administered dose” value ([2]; urine pools 0–24 h, ND = not detected, 100 mg/kg) was 0.1%. The Km [3] was 27.9 ± 6.4 µM, the “Formation of BIA 9-1106 (screening)” value [4] was “little amounts” and the “Formation of BIA 9-1106 (screening)” value [5] was “little amounts”. The “Formation of BIA 9-1106 (screening)” value [6] was “little amounts”.
